Reference: ChEMBL document CHEMBL4270554, “Discovery of the cancer cell selective dual acting anti-cancer agent (Z)-2-(1H-indol-3-yl)-3-(isoquinolin-5-yl)acrylonitrile (A131)” (Eur J Med Chem, 2018)

Experiments:
[1] = system: hTERT-BJ; experiment: Induction of autophagy in human hTERT-BJ cells transformed with hTert, small t, shRNAs against p53 and pRb and H-RasV12-ER assessed as increase in LC3-2 to LC3-1 ratio at 5 uM after 24 hrs by immunoblot analysis relative to control; assay type: functional
Outline: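 Fully transformed BJ fibroblasts (hTert, small t, shRNAs to p53 and pRb, H-RasV12-ER) grown at 37 °C, 5% CO2 in 10% FBS medium; treated 24 h at 5 μM. Triton lysis, 14% SDS-PAGE, LC3 immunoblot; LC3-II/LC3-I band ratio relative to DMSO-treated control, under 2-fold induction deemed insignificant.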

[2] = Antiproliferative activity against human BJ cells after 72 hrs by MTT assay; assay type: cell-based
Outline: (§1)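 Cells cultured at 37 °C, 5% CO₂ in medium with 10% FBS and penicillin/streptomycin, used within 12-20 passages. Seeded at 2.5×10^3 cells/well for 24 h, then compound added from DMSO stocks at 200-fold final concentration (final DMSO 0.5% v/v). After 72 h, 0.5 mg/mL MTT for 3 h, formazan dissolved in DMSO, A570 read. IC50 from sigmoidal fit; three independent determinations.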

[3] = Antiproliferative activity against human IMR90 cells after 72 hrs by MTT assay; assay type: cell-based; details: IMR-90 cells; outline: as §1
[4] = Antiproliferative activity against human ARPE19 cells after 72 hrs by MTT assay; assay type: cell-based; details: ARPE-19 cells; outline: as §1
[5] = Antiproliferative activity against human WI38 cells after 72 hrs by MTT assay; assay type: cell-based; details: WI-38 cells; outline: as §1
[6] = Antiproliferative activity against human NCC24 cells after 72 hrs by MTT assay; assay type: functional; outline: as §1
[7] = Antiproliferative activity against human Ist1 cells after 72 hrs by MTT assay; assay type: functional; outline: as §1
[8] = system: HGC-27; experiment: Antiproliferative activity against human HGC27 cells after 72 hrs by MTT assay; assay type: functional; details: HGC-27, 72 h; outline: as §1
[9] = system: MKN-45; experiment: Antiproliferative activity against human MKN45 cells after 72 hrs by MTT assay; assay type: functional; details: MKN-45, 72 h; outline: as §1
[10] = system: IM95; experiment: Antiproliferative activity against human IM95 cells after 72 hrs by MTT assay; assay type: functional; details: IM95, 72 h; outline: as §1
[11] = Antiproliferative activity against human NCC19 cells after 72 hrs by MTT assay; assay type: functional; outline: as §1
[12] = system: HCT-15; experiment: Antiproliferative activity against human HCT15 cells after 72 hrs by MTT assay; assay type: functional; details: HCT-15, 72 h; outline: as §1
[13] = system: DLD-1; experiment: Antiproliferative activity against human DLD1 cells after 72 hrs by MTT assay; assay type: functional; details: DLD-1, 72 h; outline: as §1
[14] = Antiproliferative activity against human HEp-3 cells after 72 hrs by MTT assay; assay type: functional; outline: as §1
[15] = system: SNU-449; experiment: Antiproliferative activity against human SNU449 cells after 72 hrs by MTT assay; assay type: functional; details: SNU-449, 72 h; outline: as §1
[16] = system: MDA-MB-231; experiment: Antiproliferative activity against human MDA-MB-231 cells after 72 hrs by MTT assay; assay type: functional; details: MDA-MB-231, 72 h; outline: as §1
[17] = system: HeLa; experiment: Antiproliferative activity against human HeLa cells after 72 hrs by MTT assay; assay type: functional; outline: as §1
[18] = Antiproliferative activity against human AC10 cells at 50 uM after 72 hrs by MTT assay; assay type: cell-based
[19] = system: TAMH; experiment: Antiproliferative activity against mouse TAMH cells at 50 uM after 72 hrs by MTT assay; assay type: cell-based
[20] = Antiproliferative activity against human SNU1750 cells after 72 hrs by MTT assay; assay type: functional; outline: as §1
[21] = system: Salmonella typhimurium; experiment: Genotoxicity in Salmonella typhimurium TA98 after 48 hrs in presence of S9 fraction by Ames test; assay type: toxicity, organism-based; details: salmonella enterica subsp. enterica serovar typhimurium, s9, 48 h
[22] = system: Salmonella typhimurium; experiment: Genotoxicity in Salmonella typhimurium TA100 after 48 hrs in presence of S9 mix by Ames test; assay type: toxicity, organism-based; details: salmonella enterica subsp. enterica serovar typhimurium
[23] = system: BJ; experiment: Antiproliferative activity against human BJ cells assessed as reduction in cell viability at 5 uM incubated for 2 days followed by compound washout measured after 11 days by cell counting method; assay type: cell-based; details: 48 h
Outline: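 Normal BJ fibroblasts synchronized in G1 by 2-day serum starvation (0.1% FBS), released into 10% FBS medium and exposed to 5 μM for 2, 4 or 11 days. After 2 or 4 days drug removed and growth continued in fresh medium up to 11 days. Total cell numbers by automated counter; mean ± S.D., n>6.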

[24] = Half life in pooled female rat liver microsomes at 3 uM preincubated for 5 mins followed by NADPH addition measured after 45 mins by LC-MS/MS method; assay type: ADME, microsome
Outline: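 Pooled female or male rat liver microsomes (0.3 mg protein/mL) with 3 μM substrate in 0.1 M phosphate buffer pH 7.4, pre-incubated 5 min at 37 °C, started with 1 mM NADPH. Samples at 0-45 min quenched in cold acetonitrile with internal standard, analysed by LC-MS/MS. Triplicates; midazolam positive control, no-NADPH negative control.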

[25] = system: Mus musculus; experiment: Toxicity in BALB/c athymic nu/nu mouse xenografted with human HCT15 cells assessed as effect on body weight at 20 mg/kg, ip bid administered 12 days; assay type: organism-based; details: in vivo, 288 h
Outline: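 Female BALB/c nu/nu mice aged 5–7 weeks, implanted subcutaneously in the flank with 5×10^6 HCT15 cells. At mean tumour 100–300 mm³, randomised into groups of 6. Given 20 mg/kg ip twice daily for 12 days, vehicle 10% DMSO/50% PEG400 in water pH 5.0.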

[26] = system: HeLa; experiment: Induction of autophagy in human HeLa cells assessed as increase in LC3-2 to LC3-1 ratio at 1.25 uM after 6 hrs by immunoblot analysis relative to control; assay type: functional
Outline: (§2)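 HeLa cells exposed 6 h to test agent (0.625–10 μM series) or chloroquine (1.25–100 μM series) vs DMSO; lysed in 1% Triton buffer (25 mM Tris pH 8.0, 150 mM NaCl, DTT, protease/phosphatase inhibitors), 14% SDS-PAGE, immunoblot with anti-LC3, anti-pH3(Ser10), β-actin loading. LC3-II/LC3-I band intensity ratio expressed relative to DMSO control.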

[27] = system: HeLa; experiment: Induction of autophagy in human HeLa cells assessed as increase in LC3-2 to LC3-1 ratio at 2.5 uM after 6 hrs by immunoblot analysis relative to control; assay type: functional; outline: as §2
[28] = system: HeLa; experiment: Induction of autophagy in human HeLa cells assessed as increase in LC3-2 to LC3-1 ratio at 10 uM after 6 hrs by immunoblot analysis relative to control; assay type: functional; outline: as §2
[29] = system: HeLa; experiment: Induction of autophagy in human HeLa cells assessed as increase in LC3-2 to LC3-1 ratio at 0.625 uM after 6 hrs by immunoblot analysis relative to control; assay type: functional
Outline: (§3)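 HeLa cells were exposed for 6 h to the compound at 0.625, 1.25, 2.5, 5 or 10 µM, or to DMSO. Cells were lysed in 1% Triton buffer (pH 8.0) with protease and phosphatase inhibitors. Lysates were resolved by 14% SDS-PAGE and immunoblotted for LC3, with β-actin probed. The LC3-II/LC3-I band-intensity ratio was expressed relative to the DMSO control.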

[30] = system: HeLa; experiment: Induction of autophagy in human HeLa cells assessed as increase in LC3-2 to LC3-1 ratio at 5 uM after 6 hrs by immunoblot analysis relative to control; assay type: functional; outline: as §3

Compound: N#C/C(=C\c1cccc2cnccc12)c1c[nH]c2ccccc12
- fold change (FC) [1]: 5
- GI50 at 72 h [2]: 8100 nM
- GI50 at 72 h [3]: 5800 nM
- GI50 at 72 h [4]: > 10000 nM
- GI50 at 72 h [5]: 3400 nM
- GI50 [6]: 1200 nM
- GI50 [7]: 2200 nM
- GI50 [8]: 1200 nM
- GI50 [9]: 1000 nM
- GI50 [10]: 1000 nM
- GI50 [11]: 4600 nM
- GI50 [12]: 500 nM
- GI50 [13]: 1200 nM
- GI50 [14]: 3700 nM
- GI50 [15]: 2300 nM
- GI50 [16]: 1100 nM
- GI50 [17]: 1400 nM
- Activity [18]: 77.6%
- Activity [19]: 57.3%
- GI50 [20]: 700 nM
- Activity [21]: Non-Toxic
- Activity [22]: Non-Toxic
- Activity [23]: Non-Toxic
- half-life at 3 µM [24]: 40.2 min
- Activity [25]: Non-Toxic
- fold change (FC) [26]: 2.3
- fold change (FC) [27]: 3
- fold change (FC) [28]: 4.3
- fold change (FC) [29]: 1
- fold change (FC) [30]: 4.3
